Compound activity (PubChem)
A selection: hits, their analogues and other compounds. The true share with any hit is near 9.2%.
ERa coact inh = ER-alpha (human) coactivator binding inhibition; P03372; TR-FRET ER-alpha LBD / SRC-1 peptide, estradiol-bound; inhibition, % at 25.6 µM; 86,000 tested, 1.7% active; AID 629; in the data active = inhibition above about 50%
Target sequence (P03372 whole entry, looked up, the tested form may be a part): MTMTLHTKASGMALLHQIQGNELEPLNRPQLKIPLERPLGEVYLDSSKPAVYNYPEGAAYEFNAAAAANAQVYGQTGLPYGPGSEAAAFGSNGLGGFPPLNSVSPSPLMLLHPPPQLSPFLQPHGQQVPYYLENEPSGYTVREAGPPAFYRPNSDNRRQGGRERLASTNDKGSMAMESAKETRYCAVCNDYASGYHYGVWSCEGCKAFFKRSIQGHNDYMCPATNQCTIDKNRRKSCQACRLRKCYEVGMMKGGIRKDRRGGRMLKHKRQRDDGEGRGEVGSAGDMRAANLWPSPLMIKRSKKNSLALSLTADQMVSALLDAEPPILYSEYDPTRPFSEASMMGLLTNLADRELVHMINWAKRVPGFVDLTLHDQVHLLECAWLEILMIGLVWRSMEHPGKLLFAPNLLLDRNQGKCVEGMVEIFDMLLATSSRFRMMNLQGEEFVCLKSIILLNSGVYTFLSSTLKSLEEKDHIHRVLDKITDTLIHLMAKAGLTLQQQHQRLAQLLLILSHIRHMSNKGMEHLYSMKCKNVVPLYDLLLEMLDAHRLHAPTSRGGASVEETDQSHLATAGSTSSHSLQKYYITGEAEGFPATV
ERa SRC1 pot = ER-alpha (human) coactivator binding potentiation; P03372; TR-FRET ERalpha-LBD/SRC-Cy5 coactivator binding, 2 h; 100 = basal binding, no effect; coactivator binding (% of control), % at 25.6 µM; 86,000 tested, 1.3% active; AID 639; in the data active = activity above about 200%;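 note: binding measured in presence of low estradiol as agonist stimulus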
Fibroblast inh = blocks proliferation of human lung fibroblasts; viability, % at 10 µM; 85,000 tested, 1.1% active; LL 47 human lung fibroblast viability, ATP luminescence; hits give low values; AID 719;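 active = viability at or below 50% in the single dose screen; inactive = viability above 50%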;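 note: compound exposure lasted 72 h before the ATP readout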
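Material: human LL 47 lung fibroblast cells; quantity: 1,150 cells/well; medium: IMEM plus 15% FBS; doses: 0.1% DMSO in all compound wells; timing: overnight attachment after seeding, then 72 h compound exposure at 37 °C; detection: CellTiter-Glo luminescence; measure: % viability of median cell-only signal; controls: cell-only wells, no compound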
H69AR inhibit = growth inhibitors of human H69AR lung tumor cells | H69AR lung tumor viability, ATP luminescence, 72 h; hits give low values | viability, % at 10 µM | 85,000 tested, 6% active;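 active = viability at or below 40%; inactive = viability above 40%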;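 note: multidrug resistant small cell line overexpressing MRP-1 efflux transporter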
HUVEC inhibit = blocks proliferation of human endothelial cells | viability, % at 10 µM (by protocol) | HUVEC proliferation, CellTiter-Glo luminescence, 72 h; hits give low values | 86,000 tested, 1.1% active;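 active = viability at or below 30%; inactive = viability above 30%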
ERb coact inh = blocks coactivator binding to human estrogen receptor beta; Q92731; AID 633; inhibition, % at 25.6 µM; TR-FRET ER-beta LBD / SRC1-Cy5 peptide binding; receptor agonist-loaded with 1 µM estradiol; 86,000 tested, 1.3% active;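 active = compounds whose percent inhibition of the receptor-coactivator binding signal exceeds about 50% in the single-dose screen, limit read from the data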
Of the large screens only hits and unclear results are named; the others gave an inactive call; ! = not confirmed by another sample; [ ] = another dose, or the depositor's remark.

CC1CCCCC1NC(=O)CN1CCC(O)(c2ccc(F)cc2)CC1 (configuration not stated)	none
COc1ccc(CCC(=O)N2CCN(C3CCCCC3)CC2)cc1	Fibroblast inh 17.0
Cc1ccccc1OCC(=O)O/N=C(\N)Cc1ccc(Cl)cc1	none
CCOc1cc2[nH]c(=S)n(CCC(=O)N3CCc4ccccc4C3)c(=O)c2cc1OCC	H69AR inhibit 28.5
COc1cc(C#CC#CCN2CCCCC2)ccc1O	H69AR inhibit 3.6
O=c1[nH]c2ccccc2n1CCCSc1cnc2ccccc2n1	H69AR inhibit 38.3
COCCOc1ccc(C(F)(F)F)cc1Nc1nc2ccccc2o1	none
Cc1ccc(OC(=S)Nc2ccc(O)cc2)cc1	H69AR inhibit 15
Cc1ccc(S(=O)(=O)CCc2nc3ccccc3s2)cc1C	none
CN(C)c1nc(-c2ccccc2)nc(-c2ccc(Cl)cc2)c1C#N	H69AR inhibit 32
CC1=CCC2C(=O)N(c3ccc(C(=O)N4CCCCCC4)cc3)C(=O)C2C1 (configuration not stated)	none
Cc1cc(N(C)Cc2ccccc2)nc(-c2ccccc2)n1	H69AR inhibit 24
COc1cc(-c2c(C#N)c(N)nc(SCc3ccncc3)c2C#N)cc(OC)c1OC	none
Cc1csc(C(C#N)C(=O)c2ccc(S(=O)(=O)N3CCCC3)cc2)n1 (configuration not stated)	none
CC(C)[C@H](N)c1nnc(SC/C=C/c2ccccc2)o1	none
O=C(Nc1ccc2c(c1)OCO2)C1CCN(C(=O)CSc2ncnc3ccccc23)CC1	ERa coact inh 54.5[fluorescence artefact?]
Cc1cc(C)c(C(=O)COc2cccnc2[N+](=O)[O-])cc1C	ERa coact inh 54.7[fluorescence artefact?], H69AR inhibit 1.1, ERb coact inh 88.8
c1ccc(-c2nnc(-c3ccccn3)nn2)nc1	none
CO/N=C(/CS(=O)(=O)c1ccc(C)cc1)c1ccc(OC)cc1	H69AR inhibit 35.7
CCCCN1CCc2c1nc1ccc(Br)cc1c2N	Fibroblast inh 28, HUVEC inhibit 13
COC(=O)CSc1nc2cc3c(cc2cc1C#N)OCO3	ERa SRC1 pot 284[fluorescence artefact?]
CCOC(=O)c1cc2c(n(-c3ccccc3)c1=O)CC(C)(C)CC2=O	H69AR inhibit 35.7
CCOC(=O)C1CCCN(C(=O)c2cc3c(-c4cccc(OC)c4)nn(C)c3s2)C1 (configuration not stated)	H69AR inhibit 22
CCOC(=O)c1c(C)[nH]c(C(=O)COC(=O)C(C)N2C(=O)C3CCCCC3C2=O)c1C (configuration not stated)	none
COc1cc(/C=c2\sc3n(c2=O)C(c2ccccc2)C(c2ccccc2)=NN=3)ccc1O (configuration not stated)	none
Cc1ccc(-c2cc(C(F)F)n3ncc(C(=O)N4CCN(c5cccc(C)c5C)CC4)c3n2)cc1	none
CCN(CC)C(=O)CSc1nc(-c2cccs2)cc(-c2cccs2)c1C#N	none
COc1cccc(-c2nnc(NC(C)=O)o2)c1	none
CCC(C)(C)n1nnnc1C(c1ccccn1)N1CCN(c2cccc(OC)c2)CC1 (configuration not stated)	none
CN(CC(=O)NC(c1ccccc1)c1ccccc1)Cc1nc2ccccc2c(=O)[nH]1	none
Cc1ccc(-c2cc(C(=O)NCc3ccco3)c3ccccc3n2)o1	ERa coact inh 82.2, ERb coact inh 72.6
Cc1cc(C(=O)CSc2nnc(NCc3ccccc3)s2)c(C)n1C	H69AR inhibit 32
COc1ccc(Cl)cc1NC(=O)CSc1nnc(Cn2c(=O)sc3ccccc32)n1C	none
O=C1c2ccccc2-c2ncnc3cccc1c23	none
CC1Cc2ccccc2N1Cc1cc(=O)n2ccsc2n1 (configuration not stated)	none
c1nc(N2CCNCC2)c2sc3nc(N4CCOCC4)c4c(c3c2n1)CCC4	Fibroblast inh 4.0, H69AR inhibit 7.9
Cc1cccc(-n2c(SCc3cc(=O)n4c(C)cccc4n3)nc3[nH]ncc3c2=O)c1	ERb coact inh 53
COc1cc(-c2nc3cnccn3c2Nc2ccc(C(C)C)cc2)ccc1O	Fibroblast inh 46, H69AR inhibit 0.5, HUVEC inhibit 3.2
CC1CCN(S(=O)(=O)c2ccc3c(c2)C(=NO)c2cc(S(=O)(=O)N4CCC(C)CC4)ccc2-3)CC1	Fibroblast inh 2.3, H69AR inhibit 0.9, HUVEC inhibit 2.8
Cc1ccc(C(=O)Nc2nc3ccc(S(C)(=O)=O)cc3s2)o1	H69AR inhibit 29
CCOc1ccccc1NC(=O)CSCC(=O)Nc1ccccc1	none
CCOC(=O)c1nn(-c2ccccc2)c(C#N)c1NC(=O)c1nn(CC)cc1Br	none
COC(=O)c1oc2ccc(Br)cc2c1NC(=O)CN1CCN(C)CC1	none
O=C(CC(c1ccccc1)c1ccccc1)Nc1ccc(Cl)cn1	H69AR inhibit 17
Cc1ccc(C(=O)C(C)OC(=O)C2CC(=O)N(C3CCCCC3)C2)cc1 (configuration not stated)	none
CSc1nc(N(CCO)CCO)c2sc3nc(-c4ccco4)c4c(c3c2n1)CCC4	ERa coact inh 81[fluorescence artefact?], ERb coact inh 83[fluorescence artefact?]
CC(C)c1ccc(-c2nc(N3CCCC3)nc3n[nH]c(N)c23)cc1	H69AR inhibit 11
O=S1(=O)N=C(Oc2cccc3ccccc23)c2ccccc21	H69AR inhibit 25.4
COc1ccc(C(=O)c2ccc(N3CCN(C(=O)c4ccc(F)cc4)CC3)c(F)c2)cc1Br	ERa SRC1 pot 291.9[fluorescence artefact?], H69AR inhibit 36.4
COc1cccc(-c2nn3c(-c4ccco4)nnc3s2)c1	none
Cc1ccc(-n2ncc(C(=O)N3CCc4ccccc4C3)c2NC(=O)c2ccco2)cc1C	H69AR inhibit 25.6
COC(=O)C1CCN(C(=O)COc2cc3sc(C)nc3c3sccc23)CC1	H69AR inhibit 34.8
Cc1ccc(O)c(C2=Nc3ccccc3N=C(c3ccco3)C2)c1	ERa SRC1 pot 228.3[fluorescence artefact?]
N#C/C(=C\c1ccc(-c2cccc(Cl)c2)o1)C(=O)Nc1cccc2cccnc12	H69AR inhibit 15
CCC1(CC)C(=O)N(C)C(=O)NC1=Nc1ccc(OC)cc1	none
CC12CC3CC(C)(C1)CC(C(=O)Nc1nn[nH]n1)(C3)C2	ERa SRC1 pot 226
Cc1ccc2[nH]c(=O)c(CN(Cc3ccco3)C(=O)c3ccncc3)cc2c1	H69AR inhibit 23.1
Cn1c(=O)c2c(nc(CN3CCc4ccccc4C3)n2Cc2ccc(F)cc2)n(C)c1=O	none
CCOC(=O)c1c(NC(=O)CSc2n[nH]c(CNc3ccccc3)n2)sc(C)c1C	H69AR inhibit 31.4
COc1ccc2[nH]c(=O)c(CN(Cc3ccco3)C(=O)c3ccccc3)cc2c1	none
